Measurements of several laboratories.
Observed: cell growth or viability

| Compound | cell line | test | conditions | IC50 |
| --- | --- | --- | --- | --- |
| Cc1ccc(-c2cc(COCc3ccc(C(C)C)cc3)c3cccnc3c2O)cc1 | MDA-MB-453 | MTS | 72 h | 0.9 µM |
| O=C1Nc2ccccc2C(=O)CCCc2ccccc21 | L6 | – | – | 130 µM |
| COC(=O)Nc1nc2ccc(C(=O)c3ccccc3)cc2[nH]1 | GISTT1 | resazurin | 72 h | 0.81 µM |
| CO/N=C1\CCc2ccccc2C(=O)Nc2ccccc21 | L6 | – | – | 250 µM |
| CCC(=O)Nc1cc(Nc2nc(N3CCc4sccc4C3)c3cccnc3n2)c(OC)cc1N1CCOCC1 | NCI-H460 | MTT | – | > 50 µM |
| O=C1Nc2ccc(S(F)(F)(F)(F)F)cc2C(=O)CCc2ccccc21 | L6 | – | – | 2.8 µM |
| C=CC(=O)Nc1cc(Nc2nc(N3CCOCC3)c3sccc3n2)c(OC)cc1N(C)CCN(C)C | NCI-H460 | MTT | – | > 50 µM |
| COc1ccccc1C(=O)c1cc2c(-c3ccccc3)c(OC)ccc2o1 | L1210 | – | 48 h | > 50 µM |
| CC(C)n1c(/C=C/C(O)CC(O)CC(=O)O)c(-c2ccc(F)cc2)c2ccccc21 (centres unmarked) | L1210 | MTS | 96 h | 2.3 µM |
| CC(C)[C@H](N)c1nc2cc(-c3ccnnc3)sc2c(=O)[nH]1 | COLO 205 | MTT | – | 5.97 µM |
| O=c1c(O)c(-c2ccc(O)c(O)c2)oc2cc(O)cc(O)c12 | SCaBER | ATP luminescence | 72 h | 24.2 µM |
| O=C1Nc2ccccc2C(=O)CCc2ccc(F)cc21 | L6 | – | – | 110 µM |
| COc1cc2ccc(=O)oc2cc1OC | COLO 205 | MTT | 72 h | > 100 µM |
| N[C@@H](CC(=O)N1CCN(C(c2ccc(F)cc2)c2ccc(F)cc2)CC1)C(=O)N1Cc2ccccc2C1 | RS4-11 | ATP luminescence | 24 h | 28.3 µM |
| C[C@@H]1O[C@@H](O[C@H]2C[C@@H](O)[C@]3(CO)[C@H]4[C@H](O)C[C@]5(C)[C@@H](C6=CC(=O)OC6)CC[C@]5(O)[C@@H]4CC[C@]3(O)C2)[C@H](O)[C@H](O)[C@H]1O | GISTT1 | resazurin | 72 h | 0.21 µM |
| CC(C)C[C@H](NC(=O)[C@H](Cc1ccccc1)NC(=O)c1cnccn1)B(O)O | NCI-H1838 | ATP luminescence | – | 0.053 µM |
| O=C1Nc2ccc(C(F)(F)F)cc2C(=O)CCc2ccccc21 | L6 | – | – | 9 µM |
| COc1cc(OC)cc(C(=O)c2cc3c(-c4ccccc4)c(O)ccc3o2)c1 | L1210 | – | 48 h | 19 µM |
| CC(C)[C@H](N)c1nc2cc(-c3cn[nH]n3)sc2c(=O)[nH]1 | COLO 205 | MTT | – | 3.79 µM |

| Compound | cell line | test | conditions | IC50 |
| --- | --- | --- | --- | --- |
| O=C1c2c(O)ccc(O)c2C(=O)c2c(NCCNCCO)ccc(NCCNCCO)c21 | GISTT1 | resazurin | 72 h | 0.42 µM |
| O=C(c1ccccc1)c1cc2c(-c3ccccc3)c(O)ccc2o1 | L1210 | – | 48 h | 37 µM |
| CC(=O)[C@]1(O)Cc2c(O)c3c(c(O)c2[C@@H](O[C@H]2C[C@H](N)[C@H](O)[C@H](C)O2)C1)C(=O)c1ccccc1C3=O | GISTT1 | – | 72 h | 0.09 µM |
| O=c1c(O[C@@H]2O[C@H](CO)[C@@H](O)[C@H](O)[C@H]2O)c(-c2ccc(O)c(O)c2)oc2cc(O)cc(O)c12 | SCaBER | ATP luminescence | 72 h | 8.66 µM |
| COc1cc(OC)cc(C(=O)c2cc3c(-c4ccccc4)c(OC)ccc3o2)c1 | L1210 | – | 48 h | > 50 µM |
| NC(=O)c1ccc2c(c1)C(=O)CCc1ccccc1C(=O)N2 | L6 | – | – | > 340 µM |
| CC(C)=CCC/C(C)=C/COc1ccc2ccc(=O)oc2c1 | COLO 205 | MTT | 24 h | 55.1 µM |
| C#C[C@]1(O)CC[C@H]2[C@@H]3CCC4=Cc5oncc5C[C@]4(C)[C@H]3CC[C@@]21C | GISTT1 | resazurin | 72 h | > 1 µM |
| C=C[C@H]1C[N@@]2CC[C@H]1C[C@@H]2[C@@H](O)c1ccnc2ccc(OC)cc12 | MDCK-II | MTT | 48 h | 267 µM |
| CCN(CC)CCCC(C)Nc1ccnc2cc(Cl)ccc12 (centres unmarked) | GISTT1 | resazurin | 72 h | > 1 µM |
| O=[N+]([O-])c1ccc(Cn2cc(Cn3c4ccccc4c4nc5ccccc5nc43)nn2)cc1 | INS1 | MTT | 24 h | > 100 µM |
| CCOC(=O)c1ccc2c(c1)C(=O)CCc1ccccc1C(=O)N2 | L6 | – | – | 15 µM |
| COc1ccc(C(=O)c2cc3c(-c4ccccc4)c(O)ccc3o2)cc1 | L1210 | – | 48 h | 1.3 µM |
| CC(C)[C@@H](N)c1nc2cc(-c3ccncc3F)sc2c(=O)[nH]1 | COLO 205 | MTT | – | 1.19 µM |
| CCN1C(=O)N(c2c(F)c(OC)cc(OC)c2F)Cc2cnc3[nH]c(CN4CCOCC4)cc3c21 | MDA-MB-453 | ATP luminescence | 96 h | 0.0764 µM |
| Nc1nc(Cl)nc2c1ncn2[C@@H]1O[C@H](CO)[C@@H](O)[C@@H]1F | GISTT1 | resazurin | 72 h | > 1 µM |
| COc1ccc2oc(C(=O)c3ccccc3)cc2c1-c1ccccc1 | L1210 | – | 48 h | > 50 µM |
| O=C1Nc2ccc(OC(F)(F)F)cc2C(=O)CCc2ccccc21 | L6 | – | – | 44 µM |
| Nc1nc(F)nc2c1ncn2[C@@H]1O[C@H](COP(=O)(O)O)[C@@H](O)[C@@H]1O | GISTT1 | – | 72 h | 0.53 µM |
